These results are taken from BindingDB's records for doi:10.1021/jm0300835 (Duke University, 2003).

Bounds are passed on as bounds.

Test [1] addresses T1, M-phase inducer phosphatase 2 (Homo sapiens, UniProt P30305).
T1 sequence (P30305 whole entry): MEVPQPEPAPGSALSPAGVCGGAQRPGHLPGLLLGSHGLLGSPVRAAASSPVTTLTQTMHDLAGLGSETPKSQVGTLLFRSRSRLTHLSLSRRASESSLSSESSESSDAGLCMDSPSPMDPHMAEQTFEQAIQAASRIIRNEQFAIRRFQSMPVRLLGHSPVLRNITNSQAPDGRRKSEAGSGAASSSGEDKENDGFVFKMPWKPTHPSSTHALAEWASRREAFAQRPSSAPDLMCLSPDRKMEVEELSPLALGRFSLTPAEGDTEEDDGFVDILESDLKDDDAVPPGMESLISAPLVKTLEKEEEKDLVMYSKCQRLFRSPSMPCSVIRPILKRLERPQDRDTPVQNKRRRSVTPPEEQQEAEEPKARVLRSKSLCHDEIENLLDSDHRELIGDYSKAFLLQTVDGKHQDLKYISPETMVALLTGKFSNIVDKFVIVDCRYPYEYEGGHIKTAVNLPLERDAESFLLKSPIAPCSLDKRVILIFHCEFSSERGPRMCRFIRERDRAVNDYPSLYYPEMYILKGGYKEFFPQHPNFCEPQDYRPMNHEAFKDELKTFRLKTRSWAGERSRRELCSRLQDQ
As to the kind of experiment: Inhibitory concentration of compound against mutant E478Q of Cell division cycle 25B was determined. The procedure, abridged:
(§1)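 Cdc25B catalytic-domain point mutants, a truncated form and wild type were assayed with 3-O-methylfluorescein phosphate as substrate, monitored at 477 nm under initial velocity conditions. Values are the mean of two separate determinations.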

Test [2] concerns the target T1, M-phase inducer phosphatase 2. The experiment in a line: Inhibitory concentration of compound against mutant E474Q of Cell division cycle 25B was determined. The procedure, abridged:
as §1

For test [3], the target named is T2, M-phase inducer phosphatase 3 (Homo sapiens, UniProt P30307).
T2 sequence (P30307 whole entry): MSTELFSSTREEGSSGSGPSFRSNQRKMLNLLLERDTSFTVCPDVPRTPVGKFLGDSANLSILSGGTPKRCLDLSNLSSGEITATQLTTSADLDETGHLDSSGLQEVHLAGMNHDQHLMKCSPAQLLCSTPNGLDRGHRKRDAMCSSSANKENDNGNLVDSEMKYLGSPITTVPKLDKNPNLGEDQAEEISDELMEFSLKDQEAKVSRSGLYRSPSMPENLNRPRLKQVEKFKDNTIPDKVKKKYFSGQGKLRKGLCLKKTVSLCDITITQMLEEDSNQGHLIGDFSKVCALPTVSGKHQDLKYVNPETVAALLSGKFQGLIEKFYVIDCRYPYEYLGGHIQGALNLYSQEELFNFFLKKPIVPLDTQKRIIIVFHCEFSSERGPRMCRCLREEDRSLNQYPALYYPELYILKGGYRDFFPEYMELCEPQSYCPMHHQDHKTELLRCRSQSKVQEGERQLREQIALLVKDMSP
As to the kind of experiment: Eight point inhibitory concentration against […] was determined. The procedure, abridged:
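Phosphatase activity measured with 3-O-methylfluorescein phosphate at 50 μM (~5 × Km), product formation followed at 477 nm by UV-vis under initial velocity conditions (2–5% turnover) in time-dependent assays. Eight inhibitor concentrations were used, and IC50 was obtained by fitting to a dose–response equation.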

Test [4] addresses T1, M-phase inducer phosphatase 2. The experiment in a line: Inhibitory concentration of compound against mutant M531A of Cell division cycle 25B was determined. The procedure, abridged:
as §1

Test [5] has the same target. The experiment in a line: Inhibitory concentration of compound against mutant F475A of Cell division cycle 25B was determined. The procedure, abridged:
as §1

Test [6] shares this target. As to the kind of experiment: Eight point inhibitory concentration against Cell division cycle 25B was determined. Summed up: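 Cdc25B activity read by UV-vis at 477 nm as product formed from 3-O-methylfluorescein phosphate (mFP) at 50 μM (~5 × Km), time-dependent, initial-velocity conditions (2–5% turnover); eight inhibitor concentrations, IC50 fitted to eq 1. Each reaction compared with a simultaneous no-inhibitor control; selected compounds run in duplicate.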

Test [7] has the same target. As to the kind of experiment: Inhibitory concentration of compound against Cdc25B phosphatase was determined using CDK2-p-TpY/Cyclin A as a substrate. The procedure, abridged: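 Cdc25B IC50 with Cdk2-pTpY/CycA protein substrate at 300 nM; eight inhibitor concentrations; time-dependent assays; 1 mg/mL BSA carrier added only after TCA quench, not during reaction.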

Test [8] has the same target. The experiment in a line: Inhibitory concentration of compound against mutant WT of Cdc25B phosphatase was determined. Summed up:
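Cdc25B catalytic domain constructs (wild-type, site-directed point mutants, truncated); activity with 3-O-methylfluorescein phosphate at 50 μM (~5 × Km), product read at 477 nm by UV-vis under initial velocity (2–5% turnover); eight inhibitor concentrations, IC50 fitted; values are mean of two determinations.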

Usually IC50 stands for the concentration needed to halve the response being measured. Low values mean greater potency in that assay, high ones weaker potency in that assay. As for `CC(C)=CCc1cccc2c(C3C(=O)C(=O)CC(=O)C3=O)c[nH]c12` [2,5-Dihydroxy-3-[7-(3-methyl-but-2-enyl)-1H-indol-3-yl]-[1,4]benzoquinone], the IC50 in test [1] is 6.5 µM; in test [2] it was more than 50 µM; in test [3], 15 µM; in test [4] it was 6.5 µM; in test [5] it was more than 50 µM.

Consider `O=C1CC(=O)C(=O)C(c2c[nH]c3ccccc23)C1=O` [2,5-Dihydroxy-3-(1H-indol-3-yl)-[1,4]benzoquinone], for which the concentration for half-maximal inhibition (IC50) in test [6] is 18 µM; in test [7] it was more than 50 µM; in test [8], 18 µM.
